This passage reports Ki results from ChEMBL document CHEMBL1144014, “Protein phosphatase inhibitory activity of tautomycin photoaffinity probes evaluated at femto-molar level” (Bioorg Med Chem, 2008).

The target in this assay is Serine/threonine-protein phosphatase PP1-gamma catalytic subunit (Homo sapiens, UniProt P36873). Description: Inhibition of PP1gamma by firefly bioluminescence assay. The procedure, abridged: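 Recombinant PP1c (E. coli-expressed), concentration set by titration, diluted to 40 nM in Tris–HCl (pH 8.43) with 0.15% BSA and 4.0 mM DTT (DTT omitted for disulfide-containing probes). Inhibitor diacid (0–40 µM stock dilutions; 0–10 µM in assay) premixed with enzyme. Luciferin phosphate (40 µM, 5 µL) is added. After 6 min, released luciferin is read on an immobilized-luciferase column with photon counting, in triplicate. Ki is fitted with a tight-binding model.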
Sequence of Serine/threonine-protein phosphatase PP1-gamma catalytic subunit (P36873 whole entry): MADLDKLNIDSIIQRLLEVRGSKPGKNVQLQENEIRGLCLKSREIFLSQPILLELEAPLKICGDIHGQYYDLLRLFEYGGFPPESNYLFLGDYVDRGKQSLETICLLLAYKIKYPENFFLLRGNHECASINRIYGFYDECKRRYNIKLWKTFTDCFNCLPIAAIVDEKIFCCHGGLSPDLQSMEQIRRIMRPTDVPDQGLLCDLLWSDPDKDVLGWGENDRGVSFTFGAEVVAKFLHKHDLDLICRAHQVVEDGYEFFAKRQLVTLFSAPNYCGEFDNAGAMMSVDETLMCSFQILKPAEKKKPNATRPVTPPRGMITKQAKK
For the molecule `COc1cc(C2(C(F)(F)F)N=N2)ccc1C(=O)NCCNC(=O)CO/N=C(\C)[C@@H](C)CC[C@@H]1O[C@@]2(CC[C@H]1C)CC[C@H](C)[C@H]([C@H](C)CC[C@H](O)[C@H](C)C(=O)C[C@@H](O)[C@H](OC)[C@H](OC(=O)C[C@@H](O)/C(C(=O)O)=C(\C)C(=O)O)C(C)C)O2`, the affinity, expressed as Ki, was 213 nM.
With `CO[C@@H]([C@H](O)CC(=O)[C@@H](C)[C@@H](O)CC[C@@H](C)[C@@H]1O[C@]2(CC[C@@H](C)[C@H](CC[C@H](C)/C(C)=N\OCC(=O)Nc3cccc(C(=O)c4ccccc4)c3)O2)CC[C@@H]1C)[C@H](OC(=O)C[C@@H](O)/C(C(=O)O)=C(\C)C(=O)O)C(C)C`, the Ki was 32.5 nM.
Take `CO[C@@H]([C@H](O)CC(=O)[C@@H](C)[C@@H](O)CC[C@@H](C)[C@@H]1O[C@]2(CC[C@@H](C)[C@H](CC[C@H](C)/C(C)=N\OCC(=O)NCCNC(=O)c3ccc(F)c(N=[N+]=[N-])c3)O2)CC[C@@H]1C)[C@H](OC(=O)C[C@@H](O)/C(C(=O)O)=C(\C)C(=O)O)C(C)C`: the Ki was found to be 8.4 nM.
Molecule `COc1cc(C2(C(F)(F)F)N=N2)ccc1C(=O)NCCNC(=O)CO/N=C(/C)[C@@H](C)CC[C@@H]1O[C@@]2(CC[C@H]1C)CC[C@H](C)[C@H]([C@H](C)CC[C@H](O)[C@H](C)C(=O)C[C@@H](O)[C@H](OC)[C@H](OC(=O)C[C@@H](O)/C(C(=O)O)=C(\C)C(=O)O)C(C)C)O2` returned a Ki of 49.7 nM.
Next, `CO[C@@H]([C@H](O)CC(=O)[C@@H](C)[C@@H](O)CC[C@@H](C)[C@@H]1O[C@]2(CC[C@@H](C)[C@H](CC[C@H](C)/C(C)=N/OCC(=O)Nc3cccc(C(=O)c4ccccc4)c3)O2)CC[C@@H]1C)[C@H](OC(=O)C[C@@H](O)/C(C(=O)O)=C(\C)C(=O)O)C(C)C`: 8 nM; `CO[C@@H]([C@H](O)CC(=O)[C@@H](C)[C@@H](O)CC[C@@H](C)[C@@H]1O[C@]2(CC[C@@H](C)[C@H](CC[C@H](C)/C(C)=N/OCC(=O)NCCSSCCNC(=O)c3ccc(F)c(N=[N+]=[N-])c3)O2)CC[C@@H]1C)[C@H](OC(=O)C[C@@H](O)/C(C(=O)O)=C(\C)C(=O)O)C(C)C`: 19.6 nM.
In turn, `CO[C@@H]([C@H](O)CC(=O)[C@@H](C)[C@@H](O)CC[C@@H](C)[C@@H]1O[C@]2(CC[C@@H](C)[C@H](CC[C@H](C)/C(C)=N/OCC(=O)NCCCNC(=O)c3ccc(F)c(N=[N+]=[N-])c3)O2)CC[C@@H]1C)[C@H](OC(=O)C[C@@H](O)/C(C(=O)O)=C(\C)C(=O)O)C(C)C` showed a Ki of 3.4 nM.
Take `CO[C@@H]([C@H](O)CC(=O)[C@@H](C)[C@@H](O)CC[C@@H](C)[C@@H]1O[C@]2(CC[C@@H](C)[C@H](CC[C@H](C)/C(C)=N/OCC(=O)NCCNC(=O)c3ccc(F)c(N=[N+]=[N-])c3)O2)CC[C@@H]1C)[C@H](OC(=O)C[C@@H](O)/C(C(=O)O)=C(\C)C(=O)O)C(C)C`: the Ki came out at 17.3 nM.
The figure for `CO[C@@H]([C@H](O)CC(=O)[C@@H](C)[C@@H](O)CC[C@@H](C)[C@@H]1O[C@]2(CC[C@@H](C)[C@H](CC[C@H](C)/C(C)=N\OCC(=O)NCCSSCCNC(=O)c3ccc(F)c(N=[N+]=[N-])c3)O2)CC[C@@H]1C)[C@H](OC(=O)C[C@@H](O)/C(C(=O)O)=C(\C)C(=O)O)C(C)C` is 23.9 nM.
Next, `CO[C@@H]([C@H](O)CC(=O)[C@@H](C)[C@@H](O)CC[C@@H](C)[C@@H]1O[C@]2(CC[C@@H](C)[C@H](CC[C@H](C)C(C)=O)O2)CC[C@@H]1C)[C@H](OC(=O)C[C@@H](O)/C(C(=O)O)=C(\C)C(=O)O)C(C)C` [TAUTOMYCIN DIACID]: 4.5 nM.

Usually Ki stands for a dissociation constant, usually derived from enzyme kinetics or from competition with a known ligand. A low value points to a stronger hold on the target.
